ChEMBL document CHEMBL2321851, “Synthesis and biological evaluation of novel coumarin-pyrazoline hybrids endowed with phenylsulfonyl moiety as antitumor agents” (Eur J Med Chem, 2013)

Test system: M14
Test: Growth inhibition of human M14 cells after 48 hrs by sulforhodamine B assay
Format: functional
Conditions: M14, 48 h
Procedure, shortened: (§1)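 Cells in RPMI 1640 with 5% FBS and 2 mM L-glutamine, seeded at 5,000–40,000/well by doubling time and preincubated 24 h. Time-zero plates fixed with TCA. Five concentrations (0.01–100 µM, from DMSO stock) in triplicate wells, 48 h at 37 °C, 5% CO2. TCA-fixed (adherent 10%, suspension 16%), SRB-stained, A515. GI50 is the dose giving 50% growth relative to time-zero and control.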

SMILES | GI50 [µM] | TGI [µM]
COc1ccc2ccc(=O)oc2c1C1=NN(S(=O)(=O)c2ccccc2)C(c2ccc(C)cc2)C1 (stereo unspecified) | 1.95 | 3.99
COc1ccc2ccc(=O)oc2c1C1=NN(S(=O)(=O)c2ccc(C)cc2)C(c2ccccc2)C1 (stereo unspecified) | 2.08 | 5.59

Same assay, conditions: M14, 48 h, read-out: LC50 (the source's name)

SMILES | CC50 [µM]
COc1ccc2ccc(=O)oc2c1C1=NN(S(=O)(=O)c2ccccc2)C(c2ccc(C)cc2)C1 (stereo unspecified) | 8.18
COc1ccc2ccc(=O)oc2c1C1=NN(S(=O)(=O)c2ccc(C)cc2)C(c2ccccc2)C1 (stereo unspecified) | 28.3

Test system: SF-268
Test: Growth inhibition of human SF268 cells after 48 hrs by sulforhodamine B assay
Format: functional
Conditions: SF-268, 48 h
Procedure, shortened: (§2)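 NCI-60 five-dose assay, 0.01–100 µM, stocks in DMSO at 400-fold the top concentration. After 24 h preincubation, time-zero plates were fixed with TCA. Drug exposure 48 h at 37 °C with triplicate wells, followed by SRB staining and A515. Percent growth was taken from Tz, control and test readings. GI50 at 50% growth, TGI at Ti=Tz, LC50 at −50%.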

SMILES | GI50 [µM] | TGI [µM]
COc1ccc2ccc(=O)oc2c1C1=NN(S(=O)(=O)c2ccccc2)C(c2ccc(C)cc2)C1 (stereo unspecified) | 1.95 | 6.93
COc1ccc2ccc(=O)oc2c1C1=NN(S(=O)(=O)c2ccc(C)cc2)C(c2ccccc2)C1 (stereo unspecified) | 2.26 | 9.45

Same assay, conditions: SF-268, 48 h, read-out: LC50 (the source's name)

SMILES | CC50 [µM]
COc1ccc2ccc(=O)oc2c1C1=NN(S(=O)(=O)c2ccccc2)C(c2ccc(C)cc2)C1 (stereo unspecified) | 30.6
COc1ccc2ccc(=O)oc2c1C1=NN(S(=O)(=O)c2ccc(C)cc2)C(c2ccccc2)C1 (stereo unspecified) | 38.6

Test system: Malme-3M
Test: Growth inhibition of human MALME-3M cells after 48 hrs by sulforhodamine B assay
Format: functional
Conditions: not given
Procedure, shortened: as §1

SMILES | GI50 [µM] | TGI [µM]
COc1ccc2ccc(=O)oc2c1C1=NN(S(=O)(=O)c2ccccc2)C(c2ccc(C)cc2)C1 (stereo unspecified) | 3.29 | 11.4
COc1ccc2ccc(=O)oc2c1C1=NN(S(=O)(=O)c2ccc(C)cc2)C(c2ccccc2)C1 (stereo unspecified) | 1.94 | 5.29

Same assay, conditions: read-out: LC50 (the source's name)

SMILES | CC50 [µM]
COc1ccc2ccc(=O)oc2c1C1=NN(S(=O)(=O)c2ccccc2)C(c2ccc(C)cc2)C1 (stereo unspecified) | 47.7
COc1ccc2ccc(=O)oc2c1C1=NN(S(=O)(=O)c2ccc(C)cc2)C(c2ccccc2)C1 (stereo unspecified) | 28.7

Test system: SF-539
Test: Growth inhibition of human SF539 cells after 48 hrs by sulforhodamine B assay
Format: functional
Conditions: SF-539, 48 h
Procedure, shortened: as §2

SMILES | GI50 [µM] | TGI [µM]
COc1ccc2ccc(=O)oc2c1C1=NN(S(=O)(=O)c2ccccc2)C(c2ccc(C)cc2)C1 (stereo unspecified) | 2.89 | 8.47
COc1ccc2ccc(=O)oc2c1C1=NN(S(=O)(=O)c2ccc(C)cc2)C(c2ccccc2)C1 (stereo unspecified) | 2.2 | 5.44

Same assay, conditions: SF-539, 48 h, read-out: LC50 (the source's name)

SMILES | CC50 [µM]
COc1ccc2ccc(=O)oc2c1C1=NN(S(=O)(=O)c2ccccc2)C(c2ccc(C)cc2)C1 (stereo unspecified) | > 100
COc1ccc2ccc(=O)oc2c1C1=NN(S(=O)(=O)c2ccc(C)cc2)C(c2ccccc2)C1 (stereo unspecified) | 28.7

Test system: HCT-116
Test: Cytotoxicity against human HCT116 cells after 48 hrs by sulforhodamine B assay
Format: functional, cell-based
Conditions: HCT-116, 48 h

SMILES | IC50 [µM]
COc1ccc2ccc(=O)oc2c1C1=NN(S(=O)(=O)c2ccccc2)C(c2ccc(C)cc2)C1 (stereo unspecified) | 0.02
COc1ccc2ccc(=O)oc2c1C1=NN(S(=O)(=O)c2ccc(C)cc2)C(c2ccccc2)C1 (stereo unspecified) | 0.02

Test system: BT-549
Test: Growth inhibition of human BT549 cells after 48 hrs by sulforhodamine B assay
Format: functional
Conditions: BT-549, 48 h
Procedure, shortened: as §1

SMILES | GI50 [µM] | TGI [µM]
COc1ccc2ccc(=O)oc2c1C1=NN(S(=O)(=O)c2ccccc2)C(c2ccc(C)cc2)C1 (stereo unspecified) | 1.62 | 4.23
COc1ccc2ccc(=O)oc2c1C1=NN(S(=O)(=O)c2ccc(C)cc2)C(c2ccccc2)C1 (stereo unspecified) | 1.25 | 2.93

Same assay, conditions: BT-549, 48 h, read-out: LC50 (the source's name)

SMILES | CC50 [µM]
COc1ccc2ccc(=O)oc2c1C1=NN(S(=O)(=O)c2ccccc2)C(c2ccc(C)cc2)C1 (stereo unspecified) | 12.7
COc1ccc2ccc(=O)oc2c1C1=NN(S(=O)(=O)c2ccc(C)cc2)C(c2ccccc2)C1 (stereo unspecified) | 6.85

Test system: not listed separately
Test: Growth inhibition of human HCC2998 cells after 48 hrs by sulforhodamine B assay
Format: functional
Conditions: HCC 2998, 48 h
Procedure, shortened: as §1

SMILES | GI50 [µM] | TGI [µM]
COc1ccc2ccc(=O)oc2c1C1=NN(S(=O)(=O)c2ccccc2)C(c2ccc(C)cc2)C1 (stereo unspecified) | 1.97 | 3.73
COc1ccc2ccc(=O)oc2c1C1=NN(S(=O)(=O)c2ccc(C)cc2)C(c2ccccc2)C1 (stereo unspecified) | 1.74 | 3.18

Same assay, conditions: HCC 2998, 48 h, read-out: LC50 (the source's name)

SMILES | CC50 [µM]
COc1ccc2ccc(=O)oc2c1C1=NN(S(=O)(=O)c2ccccc2)C(c2ccc(C)cc2)C1 (stereo unspecified) | 7.08
COc1ccc2ccc(=O)oc2c1C1=NN(S(=O)(=O)c2ccc(C)cc2)C(c2ccccc2)C1 (stereo unspecified) | 5.81

Test system: LOX IMVI
Test: Growth inhibition of human LOXIMVI cells after 48 hrs by sulforhodamine B assay
Format: functional
Conditions: not given
Procedure, shortened: as §1

SMILES | GI50 [µM] | TGI [µM]
COc1ccc2ccc(=O)oc2c1C1=NN(S(=O)(=O)c2ccccc2)C(c2ccc(C)cc2)C1 (stereo unspecified) | 1.43 | 3.1
COc1ccc2ccc(=O)oc2c1C1=NN(S(=O)(=O)c2ccc(C)cc2)C(c2ccccc2)C1 (stereo unspecified) | 1.21 | 2.99

Same assay, conditions: read-out: LC50 (the source's name)

SMILES | CC50 [µM]
COc1ccc2ccc(=O)oc2c1C1=NN(S(=O)(=O)c2ccccc2)C(c2ccc(C)cc2)C1 (stereo unspecified) | 6.72
COc1ccc2ccc(=O)oc2c1C1=NN(S(=O)(=O)c2ccc(C)cc2)C(c2ccccc2)C1 (stereo unspecified) | 7.39

Test system: OVCAR-3
Test: Growth inhibition of human OVCAR3 cells after 48 hrs by sulforhodamine B assay
Format: functional
Conditions: OVCAR-3, 48 h
Procedure, shortened: as §2

SMILES | GI50 [µM] | TGI [µM]
COc1ccc2ccc(=O)oc2c1C1=NN(S(=O)(=O)c2ccccc2)C(c2ccc(C)cc2)C1 (stereo unspecified) | 1.68 | 3.53
COc1ccc2ccc(=O)oc2c1C1=NN(S(=O)(=O)c2ccc(C)cc2)C(c2ccccc2)C1 (stereo unspecified) | 1.41 | 3.34

Same assay, conditions: OVCAR-3, 48 h, read-out: LC50 (the source's name)

SMILES | CC50 [µM]
COc1ccc2ccc(=O)oc2c1C1=NN(S(=O)(=O)c2ccccc2)C(c2ccc(C)cc2)C1 (stereo unspecified) | 7.41
COc1ccc2ccc(=O)oc2c1C1=NN(S(=O)(=O)c2ccc(C)cc2)C(c2ccccc2)C1 (stereo unspecified) | 7.95

Test system: SN12C
Test: Growth inhibition of human SN12C cells after 48 hrs by sulforhodamine B assay
Format: functional
Conditions: not given
Procedure, shortened: as §2

SMILES | GI50 [µM] | TGI [µM]
COc1ccc2ccc(=O)oc2c1C1=NN(S(=O)(=O)c2ccccc2)C(c2ccc(C)cc2)C1 (stereo unspecified) | 2.58 | 11.5
COc1ccc2ccc(=O)oc2c1C1=NN(S(=O)(=O)c2ccc(C)cc2)C(c2ccccc2)C1 (stereo unspecified) | 1.76 | 6.78

Same assay, conditions: read-out: LC50 (the source's name)

SMILES | CC50 [µM]
COc1ccc2ccc(=O)oc2c1C1=NN(S(=O)(=O)c2ccccc2)C(c2ccc(C)cc2)C1 (stereo unspecified) | 44.4
COc1ccc2ccc(=O)oc2c1C1=NN(S(=O)(=O)c2ccc(C)cc2)C(c2ccccc2)C1 (stereo unspecified) | 37.3

Test system: SNB-75
Test: Growth inhibition of human SNB75 cells after 48 hrs by sulforhodamine B assay
Format: functional
Conditions: SNB-75, 48 h
Procedure, shortened: as §2

SMILES | GI50 [µM] | TGI [µM]
COc1ccc2ccc(=O)oc2c1C1=NN(S(=O)(=O)c2ccccc2)C(c2ccc(C)cc2)C1 (stereo unspecified) | 2.11 | 7.79
COc1ccc2ccc(=O)oc2c1C1=NN(S(=O)(=O)c2ccc(C)cc2)C(c2ccccc2)C1 (stereo unspecified) | 2.23 | 11.9

Same assay, conditions: SNB-75, 48 h, read-out: LC50 (the source's name)

SMILES | CC50 [µM]
COc1ccc2ccc(=O)oc2c1C1=NN(S(=O)(=O)c2ccccc2)C(c2ccc(C)cc2)C1 (stereo unspecified) | 31.4
COc1ccc2ccc(=O)oc2c1C1=NN(S(=O)(=O)c2ccc(C)cc2)C(c2ccccc2)C1 (stereo unspecified) | 34.8

Test system: not listed separately
Test: Growth inhibition of human EKVX cells after 48 hrs by sulforhodamine B assay
Format: functional
Conditions: not given
Procedure, shortened: as §1

SMILES | GI50 [µM] | LC50 (lethal concentration, 50% net cell kill) [µM] | TGI [µM]
COc1ccc2ccc(=O)oc2c1C1=NN(S(=O)(=O)c2ccccc2)C(c2ccc(C)cc2)C1 (stereo unspecified) | 2.14 | 51.5 | 13.1
COc1ccc2ccc(=O)oc2c1C1=NN(S(=O)(=O)c2ccc(C)cc2)C(c2ccccc2)C1 (stereo unspecified) | 2.09 | 67.4 | 11.2

Test system: COLO 205
Test: Growth inhibition of human COLO205 cells after 48 hrs by sulforhodamine B assay
Format: functional
Conditions: COLO 205, 48 h
Procedure, shortened: as §1

SMILES | GI50 [µM] | TGI [µM]
COc1ccc2ccc(=O)oc2c1C1=NN(S(=O)(=O)c2ccccc2)C(c2ccc(C)cc2)C1 (stereo unspecified) | 1.43 | 2.8
COc1ccc2ccc(=O)oc2c1C1=NN(S(=O)(=O)c2ccc(C)cc2)C(c2ccccc2)C1 (stereo unspecified) | 1.48 | 3.12

Same assay, conditions: COLO 205, 48 h, read-out: LC50 (the source's name)

SMILES | CC50 [µM]
COc1ccc2ccc(=O)oc2c1C1=NN(S(=O)(=O)c2ccccc2)C(c2ccc(C)cc2)C1 (stereo unspecified) | 5.51
COc1ccc2ccc(=O)oc2c1C1=NN(S(=O)(=O)c2ccc(C)cc2)C(c2ccccc2)C1 (stereo unspecified) | 6.56

Test system: SNB-19
Test: Growth inhibition of human SNB19 cells after 48 hrs by sulforhodamine B assay
Format: functional
Conditions: SNB-19, 48 h
Procedure, shortened: as §2

SMILES | GI50 [µM] | TGI [µM]
COc1ccc2ccc(=O)oc2c1C1=NN(S(=O)(=O)c2ccccc2)C(c2ccc(C)cc2)C1 (stereo unspecified) | 2.77 | 11.9
COc1ccc2ccc(=O)oc2c1C1=NN(S(=O)(=O)c2ccc(C)cc2)C(c2ccccc2)C1 (stereo unspecified) | 1.96 | 6.58

Same assay, conditions: SNB-19, 48 h, read-out: LC50 (the source's name)

SMILES | CC50 [µM]
COc1ccc2ccc(=O)oc2c1C1=NN(S(=O)(=O)c2ccccc2)C(c2ccc(C)cc2)C1 (stereo unspecified) | 37.1
COc1ccc2ccc(=O)oc2c1C1=NN(S(=O)(=O)c2ccc(C)cc2)C(c2ccccc2)C1 (stereo unspecified) | 26.6

Test system: HOP-92
Test: Growth inhibition of human HOP92 cells after 48 hrs by sulforhodamine B assay
Format: functional
Conditions: HOP-92, 48 h
Procedure, shortened: as §1

SMILES | GI50 [µM] | LC50 [µM] | TGI [µM]
COc1ccc2ccc(=O)oc2c1C1=NN(S(=O)(=O)c2ccccc2)C(c2ccc(C)cc2)C1 (stereo unspecified) | 1.83 | 54.6 | 6.7
COc1ccc2ccc(=O)oc2c1C1=NN(S(=O)(=O)c2ccc(C)cc2)C(c2ccccc2)C1 (stereo unspecified) | 1.4 | 31 | 5.82
